Measurements published in ChEMBL document CHEMBL1949554, “Peptidomimetics containing a vinyl ketone warhead as falcipain-2 inhibitors” (Eur J Med Chem, 2011).
Each block holds one molecule with its values, some of them ahead of it. Activity calls are given as the source filed them. No cut-off for these calls is given here.

Key:
Procathepsin L [1] = biological target: T1, Procathepsin L (Homo sapiens, UniProt P07711); assay: Inhibition of human cathepsin L using Cbz-Phe-Arg-AMC as substrate by spectrofluorometer analysis
Target sequence in this assay (P07711 whole entry): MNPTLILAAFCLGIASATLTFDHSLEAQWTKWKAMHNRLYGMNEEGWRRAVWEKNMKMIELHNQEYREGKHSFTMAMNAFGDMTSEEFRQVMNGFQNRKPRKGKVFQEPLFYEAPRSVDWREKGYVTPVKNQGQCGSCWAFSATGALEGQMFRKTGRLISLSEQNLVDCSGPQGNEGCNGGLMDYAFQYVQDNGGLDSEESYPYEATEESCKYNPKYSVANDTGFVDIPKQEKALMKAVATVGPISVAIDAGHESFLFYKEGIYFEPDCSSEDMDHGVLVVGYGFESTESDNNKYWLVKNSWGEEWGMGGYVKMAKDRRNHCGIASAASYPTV

Plasmodium falciparum [2] = assay: Antiplasmodial activity against Plasmodium falciparum FCBR; type: functional, organism-based; details: FCBR/Columbia
Cathepsin B = Cathepsin B (Homo sapiens, UniProt P07858); assay: Inhibition of human cathepsin-B using Cbz-Phe-Arg-AMC as substrate by spectrofluorometer analysis
[3] = Inhibition of Plasmodium falciparum Falcipain 2 using Cbz-Phe-Arg-AMC as substrate after 15 mins by spectrofluorometer analysis
Outline: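 Continuous progress-curve assay in 50 mM sodium acetate pH 5.5 with 10 mM DTT, Cbz-Phe-Arg-AMC as substrate, inhibitors from DMSO stocks. AMC release read (ex 365, em 460 nm) for 15 min at room temperature. kobs from the fit F = A(1−exp(−kobs·t)) + B. Hyperbolic kobs vs [I] gave kinac and KI; linear plots gave k2nd = kobs/[I]. At least two independent runs, each in duplicate.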

Procathepsin L [4] = biological target: T1, Procathepsin L; details: 5 to 50 uM
Target sequence in this assay (P07711 114-333 limits assumed): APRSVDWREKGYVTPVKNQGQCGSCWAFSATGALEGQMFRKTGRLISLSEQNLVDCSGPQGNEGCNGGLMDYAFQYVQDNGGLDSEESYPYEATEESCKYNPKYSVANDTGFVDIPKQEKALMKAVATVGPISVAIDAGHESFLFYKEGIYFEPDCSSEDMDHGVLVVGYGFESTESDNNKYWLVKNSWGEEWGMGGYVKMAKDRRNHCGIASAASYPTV

Plasmodium falciparum [5] = assay: Inhibition of Plasmodium falciparum Falcipain 2 using Cbz-Phe-Arg-AMC as substrate at 100 uM after 15 mins by spectrofluorometer analysis
Outline: (§1)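 Single-concentration screen at 100 and 30 inhibitor concentration, with an equal amount of DMSO as negative control and E-64 as positive control. AMC release from Cbz-Phe-Arg-AMC was followed fluorimetrically (ex 365, em 460 nm) as continuous increase in fluorescence. Percent inhibition is relative to DMSO. At least two independent measurements, each in duplicate.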

Plasmodium falciparum [6] = assay: Inhibition of Plasmodium falciparum Falcipain 2 using Cbz-Phe-Arg-AMC as substrate at 30 uM after 15 mins by spectrofluorometer analysis; outline: as §1

Ki (Procathepsin L [1]; read-out: Ki): 82 µM
IC50 (Plasmodium falciparum [2]): > 100 µM
Structure (SMILES): CC(=O)/C=C/CNC(=O)CN1C(=O)[C@@H](COC(=O)Nc2ccc(Cl)cc2C(F)(F)F)N=C(C)c2ccccc21

Structure (SMILES): CC(=O)/C=C/CNC(=O)CN1C(=O)[C@@H](CN2CCOCC2)N=C(c2ccccc2)c2ccccc21
Ki (Cathepsin B): > 100 µM

Structure (SMILES): CC(=O)/C=C/CNC(=O)CN1C(=O)[C@@H](CNCC(C)C)N=C(c2ccccc2)c2ccccc21
Ki [3]: > 100 µM
Ki (Procathepsin L [1]; read-out: Ki): > 140 µM
Ki (Cathepsin B): > 100 µM

Structure (SMILES): CC(=O)/C=C/CNC(=O)CN1C(=O)[C@@H](COC(=O)Nc2ccc(Cl)cc2C(F)(F)F)N=C(c2ccccc2)c2ccccc21
Ki (Procathepsin L [1]; read-out: Ki(app)): 8.6 µM
inhibition (Procathepsin L [4]): tde

Structure (SMILES): CC(=O)/C=C/CNC(=O)CN1C(=O)[C@@H](CN2CCCCC2)N=C(c2ccccc2)c2ccccc21
inhibition (Plasmodium falciparum [5]): 80%
Ki (Procathepsin L [1]; read-out: Ki): > 100 µM
Ki (Cathepsin B): > 100 µM
inhibition (Plasmodium falciparum [6]): inactive
